In brackets after ≈: the same amount, converted by molar mass. Blank lines part the entries; values can stand above or below the molecule they belong to.
Assays:
[1] = Apparent permeability of the compound measured after 4 hrs by PAMPA assay; assay type: ADME
How it was run: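 PAMPA: compound was placed in pH 6.5 donor buffer across a lipid-pretreated PVDF filter from pH 7.4 acceptor buffer, and incubated 4 h at ambient temperature. Donor and acceptor amounts at start and end were measured by UV absorbance to give apparent permeability.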

Escherichia coli [2] = experiment: Antibacterial activity against wild type Escherichia coli BW25113 assessed as inhibition of bacterial growth; assay type: functional
Escherichia coli [3] = experiment: Antibacterial activity against Escherichia coli JW55031 harboring tolC mutant assessed as inhibition of bacterial growth; assay type: functional
Candida albicans = experiment: Antifungal activity against wild type Candida albicans SC5314 assessed as inhibition of fungal growth; assay type: functional
Clostridioides difficile = experiment: Antibacterial activity against Clostridium difficile ATCC BAA1870 assessed as inhibition of bacterial growth; assay type: functional
Staphylococcus aureus = experiment: Antibacterial activity against Methicillin-resistant Staphylococcus aureus USA300 assessed as inhibition of bacterial growth; assay type: functional

Papp at 4 h [1]: 76.6 ×10⁻⁶ cm/s
SMILES: CC(C)NCC(O)COc1cccc2ccccc12 (stereo unspecified) [PROPRANOLOL]

SMILES: Cc1nc(-c2ccc3ccccc3c2)sc1-c1nnc(N2CCC[C@@H]2C(N)=O)o1
MIC (Escherichia coli [2]): > 64 µg/mL
MIC (Escherichia coli [3]): > 64 µg/mL
MIC (Candida albicans): > 64 µg/mL
MIC (Clostridioides difficile): > 64 µg/mL
MIC (Staphylococcus aureus): > 64 µg/mL

SMILES: CCCNc1nnc(-c2sc(-c3ccc4ccccc4c3)nc2C)o1
MIC (Escherichia coli [2]): > 64 µg/mL
MIC (Escherichia coli [3]): > 64 µg/mL
MIC (Candida albicans): > 64 µg/mL
MIC (Clostridioides difficile): > 64 µg/mL
MIC (Staphylococcus aureus): > 64 µg/mL

SMILES: Cc1nc(-c2ccc3ccccc3c2)sc1-c1nnc(NCC(=N)N)o1
MIC (Escherichia coli [2]): > 64 µg/mL
MIC (Escherichia coli [3]): > 64 µg/mL
MIC (Candida albicans): 32 µg/mL (≈ 87.8 µM)
MIC (Clostridioides difficile): 64 µg/mL (≈ 176 µM)
MIC (Staphylococcus aureus): > 64 µg/mL

SMILES: CCNc1nnc(-c2sc(-c3ccc4ccccc4c3)nc2C)o1
MIC (Escherichia coli [2]): > 64 µg/mL
MIC (Escherichia coli [3]): 64 µg/mL (≈ 190 µM)
MIC (Candida albicans): > 64 µg/mL
MIC (Clostridioides difficile): 64 µg/mL (≈ 190 µM)
MIC (Staphylococcus aureus): 64 µg/mL (≈ 190 µM)

SMILES: CC(=O)NC[C@H]1CN(c2ccc(N3CCOCC3)c(F)c2)C(=O)O1 [LINEZOLID]
MIC (Escherichia coli [2]): > 64 µg/mL
MIC (Escherichia coli [3]): 8 µg/mL (≈ 23.7 µM)
MIC (Clostridioides difficile): 1 µg/mL (≈ 2.96 µM)
MIC (Staphylococcus aureus): 1 µg/mL (≈ 2.96 µM)

SMILES: Cc1nc(-c2ccc3ccccc3c2)sc1-c1nnc(N[C@H]2CC[C@H](N)CC2)o1
MIC (Escherichia coli [2]): > 64 µg/mL
MIC (Escherichia coli [3]): > 64 µg/mL
MIC (Candida albicans): 64 µg/mL (≈ 158 µM)
MIC (Clostridioides difficile): 64 µg/mL (≈ 158 µM)
MIC (Staphylococcus aureus): 64 µg/mL (≈ 158 µM)

SMILES: Cc1nc(-c2ccc3ccccc3c2)sc1-c1nnc(N2CCC[C@H]2C(N)=O)o1
MIC (Escherichia coli [2]): > 64 µg/mL
MIC (Escherichia coli [3]): > 64 µg/mL
MIC (Candida albicans): > 64 µg/mL
MIC (Clostridioides difficile): > 64 µg/mL
MIC (Staphylococcus aureus): > 64 µg/mL

SMILES: Cc1nc(-c2ccc3ccccc3c2)sc1-c1nnc(N2CCC[C@@H]2CO)o1
MIC (Escherichia coli [2]): > 64 µg/mL
MIC (Escherichia coli [3]): > 64 µg/mL
MIC (Candida albicans): > 64 µg/mL
MIC (Clostridioides difficile): 16 µg/mL (≈ 40.8 µM)
MIC (Staphylococcus aureus): > 64 µg/mL

Papp at 4 h [1]: 10.2 ×10⁻⁶ cm/s
SMILES: CC(C(=O)O)c1cccc(C(=O)c2ccccc2)c1 (stereo unspecified) [KETOPROFEN]
